From ChEMBL document CHEMBL4364267, “Hydrogen sulfide donating ent-kaurane and spirolactone-type 6,7-seco-ent-kaurane derivatives: Design, synthesis and antiproliferative properties” (Eur J Med Chem, 2019)
The source made the active and inactive calls. The calls are words filed in the database; no cut-off is given here.

Assays:
Bel-7402 = assay: Antiproliferative activity against human Bel7402 cells assessed as reduction in cell viability after 72 hrs by MTT assay; type: functional, cell-based; conditions: Bel-7402, 72 h
Procedure, shortened: (§1)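 MTT assay over 72 h, compounds at 64, 16, 4, 1, 0.25, 0.0625 and 0.015625 μM. MTT solution (5 mg/mL) and DMSO added afterwards, 10 min at room temperature, absorbance read at 490 nm. IC50 calculated as the mean ± SD of three independent experiments.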

K562 = assay: Antiproliferative activity against human K562 cells assessed as reduction in cell viability after 72 hrs by MTT assay; type: functional, cell-based; conditions: K562, 72 h; procedure, shortened: as §1
L02 = assay: Cytotoxicity against human L02 cells assessed as reduction in cell viability after 72 hrs by MTT assay; type: cell-based; conditions: L02, 72 h; procedure, shortened: as §1
A549 = assay: Antiproliferative activity against human A549 cells assessed as reduction in cell viability after 72 hrs by MTT assay; type: functional, cell-based; conditions: A549, 72 h; procedure, shortened: as §1
SGC-7901 = assay: Antiproliferative activity against human SGC7901 cells assessed as reduction in cell viability after 72 hrs by MTT assay; type: functional, cell-based; conditions: SGC-7901, 72 h; procedure, shortened: as §1
PBMC = assay: Cytotoxicity against human PBMC assessed as reduction in cell viability after 72 hrs by MTT assay; type: cell-based; procedure, shortened: as §1
[1] = Induction of H2S generation in PBS containing Na2S and MB+ cocktail in presence of TCEP/L-cysteine measured at 15 to 20 mins after 20 mins compound incubation by methylene blue dye based UV-Vis spectrophotometric method; type: functional
Procedure, shortened: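 Na2S standards (5–150 μM) in sodium phosphate buffer reacted 20 min at room temperature with methylene blue cocktail (FeCl3/HCl, N,N-dimethyl-1,4-phenylenediamine/HCl, Zn(OAc)2) to build a 670 nm calibration curve. Compounds from 40 mM THF stock added to phosphate buffer with 1 mM TCEP or L-cysteine. Aliquots taken into the cocktail at set times, incubated 20 min, read at 670 nm. Mean of three experiments.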

Oc1ccc(-c2cc(=S)ss2)cc1
IC50 (Bel-7402): > 50 µM
IC50 (K562): > 50 µM
IC50 (L02): > 50 µM
IC50 (A549): > 50 µM
IC50 (SGC-7901): > 50 µM
IC50 (PBMC): > 50 µM

C=C1C(=O)[C@@]23C(=O)OC[C@]4([C@@H](OC(C)=O)CCC(C)(C)[C@H]4C=O)[C@@H]2CC[C@@H]1[C@H]3OC(=O)CCCCC1CCSS1 (stereo partly drawn)
IC50 (Bel-7402): 4.58 µM
IC50 (K562): 6.75 µM
Activity [1]: Active
IC50 (L02): 36.5 µM
IC50 (A549): 19.9 µM
IC50 (SGC-7901): 10 µM
IC50 (PBMC): > 50 µM

O=C(O)CCCCC1CCSS1 (stereo not drawn) [LIPOIC ACID, ALPHA]
IC50 (Bel-7402): > 50 µM
IC50 (K562): > 50 µM
IC50 (L02): > 50 µM
IC50 (A549): > 50 µM
IC50 (SGC-7901): > 50 µM
IC50 (PBMC): > 50 µM

C=C1C(=O)[C@@]23C(=O)OC[C@]4(C(=O)CCC(C)(C)[C@H]4C=O)[C@@H]2CC[C@@H]1[C@H]3OC(=O)CCCCC1CCSS1 (stereo partly drawn)
IC50 (Bel-7402): 2.56 µM
IC50 (K562): 2.59 µM
Activity [1]: Active
IC50 (L02): 19.9 µM
IC50 (A549): 7.92 µM
IC50 (SGC-7901): 6.43 µM
IC50 (PBMC): > 50 µM

C=C1C(=O)[C@]23[C@H](OC(=O)CCC(=O)Oc4ccc(-c5cc(=S)ss5)cc4)[C@H]1CC[C@H]2[C@@]12CO[C@]3(O)[C@@H](O)[C@@H]1C(C)(C)CC[C@@H]2OC(C)=O
IC50 (Bel-7402): 2.87 µM
IC50 (K562): 2.54 µM
IC50 (L02): 23.2 µM
IC50 (A549): 6.34 µM
IC50 (SGC-7901): 5.49 µM
IC50 (PBMC): 44.1 µM

O=c1[nH]cc(F)c(=O)[nH]1 [FLUOROURACIL]
IC50 (Bel-7402): 17.6 µM
IC50 (K562): 4.02 µM
IC50 (L02): > 50 µM
IC50 (SGC-7901): 6.38 µM
IC50 (PBMC): > 50 µM

C=C1C(=O)[C@]23[C@H](O)[C@H]1CC[C@H]2[C@@]12CO[C@]3(O)[C@@H](O)[C@@H]1C(C)(C)CCC2=O
IC50 (Bel-7402): 3.88 µM
IC50 (K562): 4.02 µM
IC50 (L02): 23.4 µM
IC50 (A549): 9.86 µM
IC50 (SGC-7901): 16.5 µM
IC50 (PBMC): > 50 µM

C=C1C(=O)[C@]23[C@H](OC(=O)CCCC(=O)Oc4ccc(-c5cc(=S)ss5)cc4)[C@H]1CC[C@H]2[C@@]12CO[C@]3(O)[C@@H](O)[C@@H]1C(C)(C)CC[C@@H]2OC(C)=O
IC50 (Bel-7402): 1.94 µM
IC50 (K562): 2.02 µM
IC50 (L02): 14.7 µM
IC50 (A549): 9.76 µM
IC50 (SGC-7901): 5.36 µM
IC50 (PBMC): > 50 µM

C=C1C(=O)[C@@]23C(=O)OC[C@]4([C@@H](OC(C)=O)CCC(C)(C)[C@H]4C=O)[C@@H]2CC[C@@H]1[C@H]3OC(=O)CCC(=O)Oc1ccc(-c2cc(=S)ss2)cc1
IC50 (Bel-7402): 9.73 µM
IC50 (K562): 15.3 µM
Activity [1]: Active
IC50 (L02): > 50 µM
IC50 (A549): 27.5 µM
IC50 (SGC-7901): 17.9 µM
IC50 (PBMC): 25.9 µM

C=C1C(=O)[C@@]23C(=O)OC[C@]4(C(=O)CCC(C)(C)[C@H]4C=O)[C@@H]2CC[C@@H]1[C@H]3OC(=O)c1ccccc1C(=O)Oc1ccc(-c2cc(=S)ss2)cc1
IC50 (Bel-7402): 3.26 µM
IC50 (K562): 4.25 µM
Activity [1]: Active
IC50 (L02): 26.2 µM
IC50 (A549): 7.45 µM
IC50 (SGC-7901): 5.93 µM
IC50 (PBMC): 31.4 µM

C=C1C(=O)[C@]23[C@H](O)[C@H]1CC[C@H]2[C@@]12CO[C@@]3(O)[C@@H](O)[C@@H]1C(C)(C)CC[C@@H]2OC(C)=O
IC50 (Bel-7402): 3.59 µM
IC50 (K562): 4.92 µM
IC50 (L02): 22.4 µM
IC50 (A549): 13.5 µM
IC50 (SGC-7901): 6.45 µM
IC50 (PBMC): > 50 µM

C=C1C(=O)[C@@]23C(=O)OC[C@]4([C@@H](OC(C)=O)CCC(C)(C)[C@H]4C=O)[C@@H]2CC[C@@H]1[C@H]3OC(=O)CCCC(=O)Oc1ccc(-c2cc(=S)ss2)cc1
IC50 (Bel-7402): 4.59 µM
IC50 (K562): 3.27 µM
Activity [1]: Active
IC50 (L02): > 50 µM
IC50 (A549): 14.8 µM
IC50 (SGC-7901): 7.66 µM
IC50 (PBMC): 30.7 µM

C=C1C(=O)[C@@]23C(=O)OC[C@]4(C(=O)CCC(C)(C)[C@H]4C=O)[C@@H]2CC[C@@H]1[C@H]3OC(=O)CCC(=O)Oc1ccc(-c2cc(=S)ss2)cc1
IC50 (Bel-7402): 1.38 µM
IC50 (K562): 1.82 µM
Activity [1]: Active
IC50 (L02): 18.2 µM
IC50 (A549): 5.54 µM
IC50 (SGC-7901): 4.24 µM
IC50 (PBMC): 16.6 µM

C=C1C(=O)[C@]23[C@H](OC(=O)CCC(=O)Oc4ccc(-c5cc(=S)ss5)cc4)[C@H]1CC[C@H]2[C@@]12CO[C@]3(O)[C@@H](O)[C@@H]1C(C)(C)CCC2=O
IC50 (Bel-7402): 3.52 µM
IC50 (K562): 3.66 µM
IC50 (L02): > 50 µM
IC50 (A549): 9.78 µM
IC50 (SGC-7901): 12.5 µM
IC50 (PBMC): 29.6 µM

C=C1C(=O)[C@]23[C@H](O)[C@H]1CC[C@H]2[C@@]12CO[C@]3(O)[C@@H](O)[C@@H]1C(C)(C)CC[C@@H]2O [ORIDONIN]
IC50 (Bel-7402): 8.31 µM
IC50 (L02): 18.7 µM
IC50 (A549): 17.8 µM
IC50 (SGC-7901): 7.87 µM
IC50 (PBMC): > 50 µM

C=C1C(=O)[C@@]23C(=O)OC[C@]4(C(=O)CCC(C)(C)[C@H]4C=O)[C@@H]2CC[C@@H]1[C@H]3O
IC50 (Bel-7402): 4.67 µM
IC50 (K562): 3.26 µM
IC50 (L02): 29.7 µM
IC50 (A549): 5.31 µM
IC50 (SGC-7901): 19.5 µM
IC50 (PBMC): > 50 µM

C=C1C(=O)[C@]23[C@H](OC(=O)CCCCC4CCSS4)[C@H]1CC[C@H]2[C@@]12CO[C@]3(O)[C@@H](O)[C@@H]1C(C)(C)CC[C@@H]2OC(C)=O (stereo partly drawn)
IC50 (Bel-7402): 2.25 µM
IC50 (K562): 2.84 µM
Activity [1]: Active
IC50 (L02): 41.1 µM
IC50 (A549): 8.65 µM
IC50 (SGC-7901): 6.02 µM
IC50 (PBMC): 28.8 µM

C=C1C(=O)[C@@]23C(=O)OC[C@]4([C@@H](OC(C)=O)CCC(C)(C)[C@H]4C=O)[C@@H]2CC[C@@H]1[C@H]3O
IC50 (Bel-7402): > 50 µM
IC50 (K562): 8.96 µM
IC50 (L02): > 50 µM
IC50 (A549): 27.4 µM
IC50 (SGC-7901): 49.8 µM
IC50 (PBMC): > 50 µM

C=C1C(=O)[C@]23[C@H](OC(=O)c4ccccc4C(=O)Oc4ccc(-c5cc(=S)ss5)cc4)[C@H]1CC[C@H]2[C@@]12CO[C@]3(O)[C@@H](O)[C@@H]1C(C)(C)CCC2=O
IC50 (Bel-7402): 5.34 µM
IC50 (K562): 4.8 µM
Activity [1]: Active
IC50 (L02): 42.6 µM
IC50 (A549): 7.69 µM
IC50 (SGC-7901): 14.9 µM
IC50 (PBMC): > 50 µM

C=C1C(=O)[C@]23[C@H](OC(=O)CCCC(=O)Oc4ccc(-c5cc(=S)ss5)cc4)[C@H]1CC[C@H]2[C@@]12CO[C@]3(O)[C@@H](O)[C@@H]1C(C)(C)CCC2=O
IC50 (Bel-7402): 3.04 µM
IC50 (K562): 3.84 µM
IC50 (L02): 21 µM
IC50 (A549): 4.38 µM
IC50 (SGC-7901): 6.59 µM
IC50 (PBMC): 17.2 µM

C=C1C(=O)[C@]23[C@H](OC(=O)c4ccccc4C(=O)Oc4ccc(-c5cc(=S)ss5)cc4)[C@H]1CC[C@H]2[C@@]12CO[C@]3(O)[C@@H](O)[C@@H]1C(C)(C)CC[C@@H]2OC(C)=O
IC50 (Bel-7402): 7.68 µM
IC50 (K562): 11.4 µM
Activity [1]: Active
IC50 (L02): > 50 µM
IC50 (A549): 16.7 µM
IC50 (SGC-7901): 12.4 µM
IC50 (PBMC): 39.5 µM
